Measurements of several laboratories.
Protocols differ between the studies behind these lines.

The chromatographic logD of `CCOC(=O)C1=C(C)N/C(=C/c2ccn(-c3ccccc3C(F)(F)F)c2)C1=O` is reported as 3 (HPLC; pH 7.4).
`Cc1n[nH]c(CC(=O)N2Cc3c(-c4ccc(C(=O)N5CCCc6ccccc65)cc4)cnn3C[C@H]2C)n1` has a chromatographic logD of 2.7 (HPLC; pH 7.4).
The chromatographic logD of `CC1=C(C#N)[C@@H](c2ccc(C#N)cc2)NC(=O)N1c1cccc(C(F)(F)F)c1` is reported as 2.8 (HPLC; pH 7.5).
For `CCOC(=O)C1=C(C)N/C(=C/c2cc(C)n(-c3ccc(CN4CCOCC4)cc3)c2C)C1=O`, the chromatographic logD was 2.5 (HPLC; pH 7.4).
The chromatographic logD of `CC(C)(C)C1=CC(=NNc2ccc([N+](=O)[O-])cc2[N+](=O)[O-])C=C(C(C)(C)C)C1=O` is reported as greater than 5.3 (HPLC; pH 7.4).
`Cn1c(-c2nc3cc(C(=O)N4CCCC(N)C4)ccc3n2C)cc2ccccc21` (stereo not shown) gave a chromatographic logD of 2.8 (HPLC; pH 7.4).
`CCOC(=O)C1=C(C)N/C(=C/c2cc(C)n(-c3ccc(CN4CCCCC4)cc3)c2C)C1=O` has a chromatographic logD of 2.7 (HPLC; pH 7.4).
With `CCn1c(-c2nc3ccc(C(=O)N4CCCC(N)C4)cc3n2C)cc2ccccc21` (stereo not shown) the chromatographic logD was 3 (HPLC; pH 7.4).
`C[C@@H]1Cn2ncc(-c3ccc(C(=O)N4CCCc5ccccc54)cc3)c2CN1C(=O)[C@H](C)c1ccccc1` gave a chromatographic logD of 5.2 (HPLC; pH 7.4).
For `N#CC(c1ccc(CNc2cccc3c2CN(C2CCC(=O)NC2=O)C3=O)cc1)N1CCOCC1` (stereo not shown), the chromatographic logD was 2 (HPLC; pH 7.4).
`CCOC(=O)C1=C(C)N/C(=C/c2cc(C)n(-c3ccc(CN(C)C)cc3)c2C)C1=O` gave a chromatographic logD of 2.1 (HPLC; pH 7.4).
The chromatographic logD of `CO[C@H](C(=O)N1Cc2c(-c3ccc(C(=O)N4CCCc5ccccc54)cn3)cnn2C[C@H]1C(C)C)c1cnn(C)c1` (single isomer, unassigned) is reported as 3.1 (HPLC; pH 7.4).
For `CCOC(=O)C1=C(C)N/C(=C/c2cc(CC)n(-c3ccccc3C(F)(F)F)c2CC)C1=O`, the chromatographic logD was 3.6 (HPLC; pH 7.4).
With `CO[C@H](C(=O)N1Cc2c(-c3ccc(C(=O)N4CCCc5ccccc54)cc3)cnn2C[C@H]1C(C)C)c1cnn(C)c1` (single isomer, unassigned) the chromatographic logD was 4.2 (HPLC; pH 7.4).
`CC1=C(C(N)=O)C(=O)/C(=C\c2cc(C)n(-c3ccccc3C(F)(F)F)c2C)N1` has a chromatographic logD of 2.8 (HPLC; pH 7.4).
`O=C(Nc1ccnc(C(F)(F)F)c1)Nc1cccc2c1OC(F)(F)O2` gave a chromatographic logD of 3.6 (HPLC; pH 7.4).
`CCn1cnnc1C1CCN(C(=O)c2cn3ccc(C)cc3n2)CC1` gave a chromatographic logD of 1.2 (pH 7.4).
`CC1=C(C#N)[C@@H](c2ccc(C#N)cc2S(C)(=O)=O)NC(=O)N1c1cccc(C(F)(F)F)c1` has a chromatographic logD of 2.7 (HPLC; pH 7.5).
The chromatographic logD of `COc1ccc(-c2nc(C(=O)Nc3cccc(-c4nnc5n4CCCCC5)c3)cs2)cc1OC` is reported as 4.8 (pH 7.4).
`CO[C@H](C(=O)N1Cc2c(-c3ccc(C(=O)N4CCCc5ccccc54)cc3)cnn2C[C@H]1C(C)C)c1ccccc1` (single isomer, unassigned) has a chromatographic logD of 5.4 (HPLC; pH 7.4).
For `CC1=C(C(=O)O)C(=O)/C(=C\c2cc(C)n(-c3ccccc3C(F)(F)F)c2C)N1`, the chromatographic logD was 3.2 (HPLC; pH 7.4).
`O=C(Nc1ccccc1C(=O)NC1CC1)c1cccc(N2CCCC2=O)c1` has a chromatographic logD of 4 (pH 7.4).
